{"data": "Measurements pooled from the literature", "Ephx2": "Bifunctional epoxide hydrolase 2 (Ephx2, Rattus norvegicus, UniProt P80299)", "Dihydrofolate reductase": "Dihydrofolate reductase (Mycobacterium avium, UniProt O30463)", "note": "Protocols differ between the studies behind these lines."}
{"SMILES": "O=C(C=Cc1ccccc1)Nc1cc(-c2ccnc(N3CCC(O)CC3)c2)ccn1", "target": "Estrogen receptor (ESR1, Homo sapiens, UniProt P03372)", "test": "binding, SPR", "quantity": "Kd", "value": "1280 nM"}
{"SMILES": "CC[C@H](NC(=O)[C@H](CS(=O)(=O)CC1CC1)N[C@@H](c1ccc(F)cc1)C(F)(F)F)C(=O)C(=O)NC1CC1", "target": "Dipeptidyl peptidase 1 (Ctsc, Mus musculus, UniProt P97821)", "test": "enzyme activity, inhibitor, fluorescence", "quantity": "IC50", "value": "18000 nM"}
{"SMILES": "O=C(Nc1ccc(-c2ccnc3ccccc23)cc1)C1CCN(S(=O)(=O)c2ccccc2Cl)CC1", "target": "Ephx2", "test": "enzyme activity, inhibitor, fluorescence", "quantity": "IC50", "value": "0.7 nM"}
{"SMILES": "O=C1CC[C@H](N2Cc3cc(N4CCN(CC5CCN(c6ccc([C@@H]7c8ccc(O)cc8CC[C@@H]7c7ccccc7)cc6)CC5)CC4)ccc3C2=O)C(=O)N1", "target": "Glucocorticoid receptor (NR3C1, Homo sapiens, UniProt P04150)", "test": "ligand displacement, radioligand", "quantity": "IC50", "value": "83 nM"}
{"SMILES": "Nc1nc(N)c(OCCCOc2ccccc2CCC(=O)O)c(-c2ccc(C(F)(F)F)cc2)n1", "target": "Dihydrofolate reductase", "test": "enzyme activity, inhibitor", "quantity": "IC50", "value": "67 nM"}
{"SMILES": "O=C(Nc1ccc(-c2ccc3cccnc3c2)cc1)C1CCN(S(=O)(=O)c2ccccc2Cl)CC1", "target": "Ephx2", "test": "enzyme activity, inhibitor, fluorescence", "quantity": "IC50", "value": "8.1 nM"}
{"SMILES": "Cc1cc([C@@H](C)Nc2ccccc2C(=O)O)c2nc(N3CCC(F)(F)CC3)c(C#N)c(=O)n2c1", "target": "Phosphatidylinositol 3-kinase catalytic subunit type 3 (PIK3C3, Homo sapiens, UniProt Q8NEB9)", "test": "enzyme activity, inhibitor, ADP detection", "quantity": "IC50", "value": "> 10000 nM"}
{"SMILES": "CCCOc1nc(N)nc(N)c1OCCCOc1ccccc1CCC(=O)O", "target": "Dihydrofolate reductase", "test": "enzyme activity, inhibitor", "quantity": "IC50", "value": "> 5000 nM"}
{"SMILES": "CN1Cc2c(N)cccc2C(=O)N1C1CCC(=O)NC1=O (stereo not shown)", "target": "Cereblon/Ikaros (Homo sapiens, UniProt Q13422+Q96SW2)", "test": "protein level, degrader, luciferase", "quantity": "DC50", "value": "67.2 nM"}
{"SMILES": "O=c1cc(-c2ccc(O)cc2)oc2c([C@@H]3OC[C@H](O)[C@H](O)[C@H]3O)c(O)c([C@@H]3O[C@H](CO)[C@@H](O)[C@H](O)[C@H]3O)c(O)c12", "target": "Calcium/calmodulin-dependent protein kinase type II subunit beta (CAMK2B, Homo sapiens, UniProt Q13554)", "test": "enzyme activity, inhibitor", "quantity": "IC50", "value": "157000 nM"}
